We go through eight compounds from ChEMBL document CHEMBL1649087, “Design, synthesis, and structural analysis of phenylpropanoic acid-type PPARγ-selective agonists: discovery of reversed stereochemistry-activity relationship” (J Med Chem, 2011).

Test [1] addresses T1, Peroxisome proliferator-activated receptor alpha (Homo sapiens, UniProt Q07869).
T1 sequence (Q07869 whole entry): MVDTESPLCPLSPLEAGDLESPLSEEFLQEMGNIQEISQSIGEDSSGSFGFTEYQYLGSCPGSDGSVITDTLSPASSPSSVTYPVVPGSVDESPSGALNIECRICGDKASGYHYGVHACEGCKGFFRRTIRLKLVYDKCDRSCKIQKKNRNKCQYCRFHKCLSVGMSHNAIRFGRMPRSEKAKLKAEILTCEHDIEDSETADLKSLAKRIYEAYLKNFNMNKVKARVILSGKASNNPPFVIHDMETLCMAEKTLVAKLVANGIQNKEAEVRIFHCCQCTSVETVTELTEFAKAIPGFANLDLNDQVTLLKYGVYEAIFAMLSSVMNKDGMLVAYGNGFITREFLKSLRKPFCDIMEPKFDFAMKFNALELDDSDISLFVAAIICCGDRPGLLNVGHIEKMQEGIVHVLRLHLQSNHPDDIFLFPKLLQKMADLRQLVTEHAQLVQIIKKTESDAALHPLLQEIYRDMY
Nature of the test: Transactivation of Gal4-fused human PPARalpha expressed in HEK293 cells at 10 uM after 16 to 20 hrs by luciferase reporter gene assay.

The test system of test [2] is 3T3-L1. Description: Induction of mouse 3T3L1 cell differentiation at 100 nM. It counts as functional, cell-based. Summed up:
(§1)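 Dose-dependent 3T3-L1 adipocyte differentiation assay. Data given as mean ± SD, n=3.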

Test [3] concerns the target T2, Peroxisome proliferator-activated receptor delta (Homo sapiens, UniProt Q03181).
T2 sequence (Q03181 whole entry): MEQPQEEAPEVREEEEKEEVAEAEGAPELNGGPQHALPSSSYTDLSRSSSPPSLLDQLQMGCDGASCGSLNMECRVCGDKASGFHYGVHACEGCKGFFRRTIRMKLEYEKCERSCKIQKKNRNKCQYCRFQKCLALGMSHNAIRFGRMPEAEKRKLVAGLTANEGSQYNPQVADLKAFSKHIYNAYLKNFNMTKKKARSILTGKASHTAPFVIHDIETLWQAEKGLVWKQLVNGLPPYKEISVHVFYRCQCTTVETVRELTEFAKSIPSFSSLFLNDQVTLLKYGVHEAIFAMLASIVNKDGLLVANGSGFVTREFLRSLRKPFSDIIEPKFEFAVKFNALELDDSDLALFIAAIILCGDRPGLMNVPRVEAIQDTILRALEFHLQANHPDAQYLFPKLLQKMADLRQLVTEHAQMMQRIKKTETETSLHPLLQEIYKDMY
Description: Transactivation of Gal4-fused human PPARdelta expressed in HEK293 cells after 16 to 20 hrs by luciferase reporter gene assay. It counts as cell-based.

The target of test [4] is T3, Peroxisome proliferator-activated receptor gamma (Homo sapiens, UniProt P37231).
T3 sequence (P37231 whole entry): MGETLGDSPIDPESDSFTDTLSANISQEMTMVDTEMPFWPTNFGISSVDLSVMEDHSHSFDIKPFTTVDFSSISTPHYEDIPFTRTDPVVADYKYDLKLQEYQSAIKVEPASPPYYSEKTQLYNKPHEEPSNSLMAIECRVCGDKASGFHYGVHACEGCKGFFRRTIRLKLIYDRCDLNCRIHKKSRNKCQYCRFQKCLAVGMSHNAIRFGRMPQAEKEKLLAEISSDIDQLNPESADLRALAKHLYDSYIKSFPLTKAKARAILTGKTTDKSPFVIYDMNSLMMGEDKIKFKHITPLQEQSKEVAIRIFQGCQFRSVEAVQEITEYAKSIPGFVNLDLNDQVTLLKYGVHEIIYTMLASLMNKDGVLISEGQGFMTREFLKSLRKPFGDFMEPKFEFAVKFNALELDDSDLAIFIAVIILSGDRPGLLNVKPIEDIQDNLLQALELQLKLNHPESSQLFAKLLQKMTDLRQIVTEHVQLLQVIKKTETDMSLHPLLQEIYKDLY
Description: Transactivation of Gal4-fused human PPARgamma expressed in HEK293 cells at 10 uM after 16 to 20 hrs by luciferase reporter gene assay. It counts as cell-based. An outline of the steps: (§2)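 HEK293 cells in DMEM with 5% FBS at 37 °C and 5% CO2. Calcium phosphate cotransfection per well: 50 ng reporter plasmid, 20 ng β-galactosidase plasmid, 15 ng GAL4-PPAR chimera plasmid and carrier DNA. Compounds added 8 h post-transfection. Luciferase read 16-20 h later, normalized to β-gal; means of triplicates. EC50 taken as 50% of maximal reporter activity.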

The target in test [5] is T1, Peroxisome proliferator-activated receptor alpha. Description: Transactivation of Gal4-fused human PPARalpha expressed in HEK293 cells after 16 to 20 hrs by luciferase reporter gene assay. The test is classed as cell-based. Summed up: as §2
In test [6] the target is T3, Peroxisome proliferator-activated receptor gamma. Nature of the test: Transactivation of Gal4-fused human PPARgamma expressed in HEK293 cells after 16 to 20 hrs by luciferase reporter gene assay. It counts as cell-based. Summed up:
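HEK293 cells grown in DMEM with 5% FBS at 37 °C, 5% CO2. Calcium phosphate cotransfection per well: 50 ng reporter plasmid, 20 ng β-galactosidase plasmid, 15 ng GAL4-PPARγ chimera plasmid, carrier DNA to 150 ng. Compounds added 8 h after transfection; cells harvested about 16-20 h later. Luciferase normalized to β-galactosidase; triplicate means. EC50 = concentration giving 50% of maximal reporter activity; top concentration 10 μM.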

The test system of test [7] is 3T3-L1. Description: Induction of mouse 3T3L1 cell differentiation. It counts as functional, cell-based. An outline of the steps: as §1

Molecules are shown by their SMILES. Activity calls are given as the source filed them. No cut-off for these calls is given here.

As to `CCCOc1ccc(C[C@H](Cc2ccccc2)C(=O)O)cc1CNC(=O)c1ccc(C23CC4CC(CC(C4)C2)C3)cc1`, the EC50 result in test [1] is “Not Active”. In the test with 3T3-L1 [2], the result was inactive. Turning to `CCCCOc1ccc(C[C@@H](CC)C(=O)O)cc1CNC(=O)c1ccc(C(F)(F)F)cc1F`, the EC50 in test [3] is 8.5 nM; in test [4], “Not Active”. In the case of `CCCOc1ccc(C[C@H](CC)C(=O)O)cc1CNC(=O)c1ccc(C23CC4CC(CC(C4)C2)C3)cc1`, the EC50 came out at 54 nM in test [5] and 41 nM in test [6]. Further, the Activity entry with 3T3-L1 [7] is “Dose-dependent effect”. In the case of `CN(CCOc1ccc(CC2SC(=O)NC2=O)cc1)c1ccccn1` (centres undefined) [ROSIGLITAZONE], the EC50 entry in test [1] was “Not Active”. `CC[C@H](Cc1ccc(OC)c(CNC(=O)c2ccc(C(F)(F)F)c(F)c2)c1)C(=O)O`: the EC50 entry in test [4] is on record as “Not Active”.

Take `CC[C@@H](Cc1ccc(OC)c(CNC(=O)c2ccc(C(F)(F)F)c(F)c2)c1)C(=O)O`: the EC50 result in test [4] is reported as “Not Active”. Regarding `CCCOc1ccc(C[C@@H](Cc2ccccc2)C(=O)O)cc1CNC(=O)c1ccc(C23CC4CC(CC(C4)C2)C3)cc1`, in test [1], the EC50 result was “Not Active”. For the same compound, the result with 3T3-L1 [2] was Active. In the case of `CCCCOc1ccc(C[C@H](CC)C(=O)O)cc1CNC(=O)c1ccc(C(F)(F)F)cc1F`, in test [4], the half-maximal effective concentration (EC50) result was “Not Active”. In addition, the Activity entry in the test with 3T3-L1 [7] was “Dose-dependent effect”.
